# Experimental data published in ChEMBL document CHEMBL4725354 (J Med Chem, 2020).
# Activity calls are given as the source filed them. The rule behind the calls is not given here.
# Columns and labels:
# [1] = biological target: T1, Broad substrate specificity ATP-binding cassette transporter ABCG2 (Homo sapiens, UniProt Q9UNQ0); test: Inhibition of human ABCG2-mediated multidrug resistance in MDCK2 cells assessed as potentiation of SN-38-induced cytotoxicity by measuring half-maximal cell death acceleration at 10 to 50 nM measured at 5.75 days by MTT assay; type: cell-based, MDCK-II; conditions: dose 10-50 nM, time 5.7 day; read-out: Activity
# T1 sequence (Q9UNQ0 whole entry): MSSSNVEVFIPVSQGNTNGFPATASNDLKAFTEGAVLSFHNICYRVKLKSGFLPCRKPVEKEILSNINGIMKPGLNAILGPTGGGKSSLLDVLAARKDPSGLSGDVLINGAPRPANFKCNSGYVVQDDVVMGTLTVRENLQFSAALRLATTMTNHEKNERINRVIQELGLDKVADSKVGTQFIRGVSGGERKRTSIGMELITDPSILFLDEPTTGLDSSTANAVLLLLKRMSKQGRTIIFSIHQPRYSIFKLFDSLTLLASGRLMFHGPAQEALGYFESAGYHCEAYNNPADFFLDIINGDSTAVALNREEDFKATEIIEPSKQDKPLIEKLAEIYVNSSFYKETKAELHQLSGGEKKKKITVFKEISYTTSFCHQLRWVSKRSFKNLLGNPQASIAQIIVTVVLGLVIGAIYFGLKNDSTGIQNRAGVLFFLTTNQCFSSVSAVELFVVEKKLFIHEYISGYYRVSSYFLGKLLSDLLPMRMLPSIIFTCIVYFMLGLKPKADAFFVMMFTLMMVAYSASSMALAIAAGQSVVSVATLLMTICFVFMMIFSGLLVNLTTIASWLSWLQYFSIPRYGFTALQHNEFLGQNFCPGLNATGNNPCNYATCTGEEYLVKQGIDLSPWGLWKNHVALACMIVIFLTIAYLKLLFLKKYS
# Procedure, shortened: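 MDCK II cells transfected with human ABCG2–GFP were exposed to SN-38 at 0.5 µM final, alone or with modulator at 0, 10, 25 or 50 nM. Cells were seeded at 10,000 down to 200 per well according to read-out day and kept at 37 °C, 5% CO2. MTT viability was read daily for 7 days. Inflection points of the viability–time curves were regressed against modulator concentration. At least 3 independent experiments, triplicates.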
# [2] = biological target: T1, Broad substrate specificity ATP-binding cassette transporter ABCG2; test: Inhibition of human ABCG2 expressed in MDCK2 cells co-expressing GFP preincubated for 30 mins followed by Hoechst 33342 addition and measured every 60 sec for 120 mins by fluorescence assay; type: cell-based, MDCK-II
# Procedure, shortened: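 MDCK II cells transfected with human ABCG2 cDNA C-terminally fused to GFP. Hoechst 33342 added at 1 µM final. Fluorescence (ex 355, em 460 nm) read every 60 s for 120 min. Steady-state means vs log concentration fitted by 3- or 4-parameter logistic to give IC50.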
# ABCG2 [3] = test: Therapeutic ratio of GI50 for Growth inhibition of MDCK2 cells over expressing human ABCG2 to IC50 for inhibition of human ABCG2 expressed in MDCK2 cells co-expressing GFP preincubated for 15 mins followed by pheophorbideA addition and measured after 2 hrs by flow cytometric analysis; type: toxicity, cell-based; conditions: dog, MDCK2 cells overexpressing human ABCG2, probe pheophorbide A; read-out: TI
# MDCK-II [4] = test: Cytotoxicity against MDCK2 cells over expressing human ABCG2 at 10 uM assessed as reduction in cell viability after 72 hrs by MTT assay; type: ADME, cell-based, Canis lupus familiaris; conditions: dog
# Procedure, shortened: (§1)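 Single-concentration screen at 10 µM in MDCK II BCRP and parental MDCK II cells. MTT assay, 72 h at 37 °C, 5% CO2. Viability referenced to culture medium (100%) and 10% DMSO (0%). Mean ± SEM of at least three independent experiments with duplicates.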
# [5] = biological target: T1, Broad substrate specificity ATP-binding cassette transporter ABCG2; test: Inhibition of human ABCG2 expressed in MDCK2 cells co-expressing GFP preincubated for 15 mins followed by pheophorbideA addition and measured after 2 hrs by flow cytometric analysis; type: cell-based, MDCK-II
# Procedure, shortened: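 Pheophorbide A added to 0.5 µM final and incubated 2 h. Read by flow cytometry (ex 488, em 695/50 nm); GFP expression checked at 525/30 nm. IC50 from 3- or 4-parameter logistic fit.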
# [6] = Down regulation of ABCG2 in MDCK2 cells at 10 nM after 7 days by Western blot analysis; type: functional, Canis lupus familiaris, MDCK-II; conditions: time 7 day
# Procedure, shortened: (§2)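 ABCG2-GFP MDCK II cells seeded in T25 flasks (86,000 for 4 days, 17,200 for 7 days). Exposed to modulator (10 nM) and/or SN-38 (0.5 µM) for 4 or 7 days. 15 µg protein run on stain-free 10% SDS-PAGE and transferred to PVDF. Probed with BXP-21 (1:200, overnight, 4 °C) and HRP secondary, ECL detection. Bands normalised to total protein and to the untreated control; one-sample t-test.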
# [7] = biological target: T1, Broad substrate specificity ATP-binding cassette transporter ABCG2; test: Inhibition of human ABCG2-mediated multidrug resistance in MDCK2 cells assessed as potentiation of SN-38-induced cytotoxicity at 10 nM after 7 days by MTT assay relative to SN-38 alone; type: cell-based; conditions: mdck-ii, 168 h, 0.01 µM, time 7 day
# Procedure, shortened: (§3)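 Time-dependent reversal in ABCG2-GFP MDCK II cells: SN-38 at 0.5 µM with modulator at 0, 10, 25 or 50 nM. Seeding density decreased with assay day (10,000 cells for day 1 down to 200 for day 7). MTT viability read daily for 7 days. Results normalised to medium-only cells or to SN-38 alone. Curve inflection points plotted vs modulator concentration to derive tmax, tmin, ctmin and c½tmax. Triplicates, at least three experiments; multiple t-test.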
# [8] = Growth inhibition of MDCK2 cells after 72 hrs by MTT assay; type: cell-based, Canis lupus familiaris, MDCK-II; conditions: dog
# Procedure, shortened: (§4)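 MTT viability assay. Compound dilutions in culture medium (3.2 to 1000 µM as prepared). About 2,000 cells per well, 72 h at 37 °C, 5% CO2. Culture medium set as 100% and 10% DMSO as 0% viability. MTT added for 1 h, formazan dissolved in DMSO, absorbance read at 570 nm with 690 nm background. GI50 from nonlinear regression of absorbance vs log concentration; at least three independent experiments, duplicates, mean ± SEM.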
# ABCG2 [9] = biological target: T2, ABCG2 (Homo sapiens, UniProt Q9UNQ0); test: Inhibition of human ABCG2 expressed in MDCK2 cells co-expressing GFP preincubated for 15 mins followed by pheophorbideA addition and measured after 2 hrs by flow cytometric analysis relative to control; type: cell-based, MDCK-II; conditions: probe pheophorbide A, read-out: Imax
# T2 sequence (Q9UNQ0 whole entry): T1 sequence (Q9UNQ0 whole entry)
# MDCK-II [10] = test: Cytotoxicity against MDCK2 cells assessed as reduction in cell viability at 10 uM after 72 hrs by MTT assay; type: cell-based, Canis lupus familiaris; conditions: dog; procedure, shortened: as §1
# ABCG2 [11] = biological target: T2, ABCG2; test: Inhibition of human ABCG2 expressed in MDCK2 cells co-expressing GFP preincubated for 30 mins followed by Hoechst 33342 addition and measured every 60 sec for 120 mins by fluorescence assay relative to control; type: cell-based, MDCK-II; conditions: probe Hoechst 33342, read-out: Imax
# Procedure, shortened: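 MDCK II cells transfected with human ABCG2 cDNA C-terminally fused to GFP. Steady-state means vs log concentration fitted by 3- or 4-parameter logistic to give IC50.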
# [12] = Effect on total ABCG2 in MDCK2 cells at 10 nM after 4 to 7 days in presence of SN-38 by Western blot analysis; type: ADME, cell-based, Canis lupus familiaris; conditions: dog, mdck-ii, 0.01 µM, time 4-7 day; procedure, shortened: as §2
# [13] = biological target: T1, Broad substrate specificity ATP-binding cassette transporter ABCG2; test: Inhibition of human ABCG2-mediated multidrug resistance in MDCK2 cells assessed as potentiation of SN-38-induced cytotoxicity by measuring time need to achieve half maximal cell death at 10 to 50 nM measured up to 7 days by MTT assay; type: cell-based; conditions: mdck-ii, 168 h, dose 10-50 nM, time <=7 day; procedure, shortened: as §3
# [14] = biological target: T1, Broad substrate specificity ATP-binding cassette transporter ABCG2; test: Inhibition of human ABCG2-mediated multidrug resistance in MDCK2 cells assessed as potentiation of SN-38-induced cytotoxicity at 10 to 50 nM after 5 days by MTT assay; type: cell-based; conditions: mdck-ii, 120 h, dose 10-50 nM, time 5 day
# [15] = Down regulation of ABCG2 in MDCK2 cells at 10 nM after 4 days by Western blot analysis; type: functional, Canis lupus familiaris, MDCK-II; conditions: time 4 day; procedure, shortened: as §2
# [16] = Growth inhibition of MDCK2 cells over expressing human ABCG2 after 72 hrs by MTT assay; type: ADME, cell-based, Canis lupus familiaris, MDCK-II; conditions: dog, MDCK2 cells overexpressing human ABCG2; procedure, shortened: as §4
# [17] = biological target: T1, Broad substrate specificity ATP-binding cassette transporter ABCG2; test: Inhibition of human ABCG2-mediated multidrug resistance in MDCK2 cells assessed as potentiation of SN-38-induced cytotoxicity at 10 to 50 nM measured up to 7 days by MTT assay; type: cell-based; conditions: mdck-ii, 168 h, dose 10-50 nM, time <=7 day; procedure, shortened: as §3
# ABCG2 [18] = test: Therapeutic ratio of GI50 for Growth inhibition of MDCK2 cells over expressing human ABCG2 to IC50 for inhibition of human ABCG2 expressed in MDCK2 cells co-expressing GFP preincubated for 30 mins followed by Hoechst 33342 addition and measured every 60 sec for 120 mins by fluorescence assay; type: toxicity, cell-based; conditions: dog, MDCK2 cells overexpressing human ABCG2, probe Hoechst 33342; read-out: TI
# [19] = Effect on total ABCG2 in MDCK2 cells at 0.5 uM after 4 to 7 days by Western blot analysis; type: ADME, cell-based, Canis lupus familiaris; conditions: dog, mdck-ii, time 4-7 day; procedure, shortened: as §2
# [20] = Up regulation of ABCG2 in MDCK2 cells at 0.5 uM after 4 days by Western blot analysis; type: functional, Canis lupus familiaris, MDCK-II; conditions: time 4 day; procedure, shortened: as §2
# [21] = Up regulation of ABCG2 in MDCK2 cells at 0.5 uM after 7 days by Western blot analysis; type: functional, Canis lupus familiaris, MDCK-II; conditions: time 7 day; procedure, shortened: as §2
# MDCK-II [22] = test: Cytotoxicity against MDCK2 cells over expressing human ABCG2 assessed as reduction in cell viability at 0.5 uM by after 3 days by MTT assay; type: functional, cell-based; conditions: Canis lupus familiaris, time 3.0 day
structure (smiles),measurement,setting,value
Cc1cc(Nc2ccc(C#N)c(C)c2)nc(-c2ccccc2)n1,EC50,[1],17.2 nM
same,IC50,[2],93.5 nM
same,selectivity ratio at 2 h,ABCG2 [3],90
same,Activity,MDCK-II [4],Non-Toxic
same,IC50,[5],175 nM
same,Activity,[6],24%
same,fold change (FC),[7],2
same,GI50 at 72 h,[8],15700 nM
same,Emax at 2 h,ABCG2 [9],76%
same,Activity,MDCK-II [10],Non-Toxic
same,Emax at 2 h,ABCG2 [11],106%
same,Activity,[12],Non-Toxic
same,Tmin,[13],4.25 days
same,inhibition (INH),[14],Active
same,Activity,[15],36%
same,GI50 at 72 h,[16],15700 nM
same,inhibition (INH),[17],Active
same,selectivity ratio,ABCG2 [18],167
CCc1c2c(nc3ccc(O)cc13)-c1cc3c(c(=O)n1C2)COC(=O)C3(O)CC (configuration not stated),Activity,[19],Non-Toxic
same,fold change (FC),[20],2
same,fold change (FC),[21],5
same,Activity,MDCK-II [22],inactive
